From article PMC11707965 (Journal of Biomaterials Applications, 2024)
Read-outs that look alike come from different tables or passages of the source.

Assays:
[1] = tested on: Staphylococcus aureus ATCC 29213; assay: Broth macrodilution antimicrobial susceptibility; assay type: cell-based; settings: S. aureus ATCC 29213; two-fold dilution from 3% boric acid / 9% zinc borate
[2] = tested on: Enterococcus faecalis ATCC 29212; assay: Broth macrodilution antimicrobial susceptibility; assay type: cell-based; settings: E. faecalis ATCC 29212; two-fold dilution from 3% boric acid / 9% zinc borate
Summary of the method: (§1)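 Broth macrodilution run per CLSI recommendations in Cationized Mueller Hinton Broth. Ten tubes per strain held two-fold serial dilutions of boric acid (top 3%) or zinc borate (top 9%). MIC was read from the tubes. For MBC, every tube without growth was subcultured onto solid medium, and MBC was the lowest concentration giving no growth.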

[3] = tested on: Streptococcus pyogenes ATCC 19615; assay: Broth macrodilution antimicrobial susceptibility; assay type: cell-based; settings: S. pyogenes ATCC 19615; two-fold dilution from 3% boric acid / 9% zinc borate
Summary of the method: as §1

[4] = tested on: Escherichia coli ATCC 25922; assay: Broth macrodilution antimicrobial susceptibility; assay type: cell-based; settings: E. coli ATCC 25922; two-fold dilution from 3% boric acid / 9% zinc borate
Summary of the method: as §1

[5] = tested on: Klebsiella pneumoniae ATCC 700603; assay: Broth macrodilution antimicrobial susceptibility; assay type: cell-based; settings: K. pneumoniae ATCC 700603; two-fold dilution from 3% boric acid / 9% zinc borate
Summary of the method: as §1

[6] = tested on: Pseudomonas aeruginosa ATCC 9027; assay: Broth macrodilution antimicrobial susceptibility; assay type: cell-based; settings: P. aeruginosa ATCC 9027; two-fold dilution from 3% boric acid / 9% zinc borate
Summary of the method: as §1

[7] = tested on: Acinetobacter baumannii ATCC 19606; assay: Broth macrodilution antimicrobial susceptibility; assay type: cell-based; settings: A. baumannii ATCC 19606; two-fold dilution from 3% boric acid / 9% zinc borate
Summary of the method: as §1

[8] = tested on: Proteus mirabilis ATCC 25933; assay: Broth macrodilution antimicrobial susceptibility; assay type: cell-based; settings: P. mirabilis ATCC 25933; two-fold dilution from 3% boric acid / 9% zinc borate
Summary of the method: as §1

[9] = tested on: Candida albicans ATCC 10231; assay: Broth macrodilution antimicrobial susceptibility; assay type: cell-based; settings: C. albicans ATCC 10231; two-fold dilution from 3% boric acid / 9% zinc borate
Summary of the method: (§2)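 Fungal strains were tested by CLSI-based broth macrodilution in RPMI 1640. Each strain had ten tubes of two-fold serial dilutions starting at 3% boric acid or 9% zinc borate. Tubes showing no growth were plated onto solid media to find the lowest concentration without growth (MBC).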

[10] = tested on: Aspergillus niger ATCC 16888; assay: Broth macrodilution antimicrobial susceptibility; assay type: cell-based; settings: A. niger ATCC 16888; two-fold dilution from 3% boric acid / 9% zinc borate
Summary of the method: as §2

[11] = tested on: L929 (mouse fibroblast) cell line; assay: Cytotoxicity / cell viability by MTT method; assay type: cell-based; settings: for IC50: read-out: IC50 dose that caused 50% decrease in cell proliferation, L929 cells, MTT
L929 cells = assay: Cell migration test; assay type: cell-based, mouse; settings: 24 h vs 0 h
Summary of the method: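 L929 fibroblasts (ATCC) were grown in DMEM with 10% FBS at 37°C and 5% CO₂. After the fourth passage they were seeded into 24-well plates at 2 × 10⁵ cells/ml and left 24 h to form a monolayer. Each well got one vertical scratch with a sterile pipette tip and was imaged at 0 h. Treatment followed (zinc borate 0.10–0.001 mM; boric acid 1000–0.001 mM), with re-imaging at 12 and 24 h (10x) to measure closure percentage.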

[12] = tested on: L929 (mouse fibroblast) cell line; assay: Antioxidant ability: protection against H2O2 oxidative stress, MTT method; assay type: cell-based; settings: read-out: EC50 dose, which increased the proliferative concentration by 50%, L929 cells, 0.4 mM H2O2 stress

OB(O)O [Boric acid, Boric Acid]
MBC (%) [1]: 0.75% | MIC (%) [1]: 0.75% | MIC (%) [2]: 1.5% | MBC (%) [3]: 3% | MIC (%) [3]: 0.0058% | MBC (%) [4]: 1.5% | MIC (%) [4]: 0.375% | MIC (%) [5]: 0.75% | MBC (%) [6]: no bactericidal effect | MIC (%) [6]: 0.75% | MIC (%) [7]: 0.375% | MBC (%) [8]: 3% | MIC (%) [8]: 0.75% | MBC (%) [9]: 0.0058% | MBC (%) [10]: 0.1875% | Proliferative or inhibitory effect on L929 cells versus control ([11]; 0.001 mM-1000 mM, 24th, 48th, 72nd hours, except 100 mM and 500 mM at 24th hour, 100 mM at 48th hour): no significant proliferation or inhibition was observed | migration recovery (closure) percentage (L929 cells; 0.001 mM): 86.91% | migration recovery (closure) percentage (L929 cells; 0.01 mM): 70.81% | migration recovery (closure) percentage (L929 cells; 0.025 mM): 81.05% | migration recovery (closure) percentage (L929 cells; 0.05 mM): 83.57% | migration recovery (closure) percentage (L929 cells; 0.10 mM): 77.98% | migration recovery (closure) percentage (L929 cells; 0.25 mM): 86.54% | migration recovery (closure) percentage (L929 cells; 0.50 mM): 80.92% | migration recovery (closure) percentage (L929 cells; 0.75 mM): 83.24% | migration recovery (closure) percentage (L929 cells; 1 mM): 73.18% | migration recovery (closure) percentage (L929 cells; 50 mM): 87.55% | migration recovery (closure) percentage (L929 cells; 250 mM): 75.56% | migration recovery (closure) percentage (L929 cells; 500 mM): 70.05% | migration recovery (closure) percentage (L929 cells; 750 mM): 81.62% | migration recovery (closure) percentage (L929 cells; 1000 mM): 62.46%

Zinc borate
MBC (%) [1]: 4.5% | MBC (%) [2]: >9% | MIC (%) [2]: 0.0351% | MBC (%) [3]: 0.2812% | MIC (%) [3]: 0.0175% | MBC (%) [4]: 0.5625% | MIC (%) [4]: 0.0351% | MBC (%) [5]: 2.25% | MIC (%) [5]: 0.1406% | MBC (%) [7]: 9% | MIC (%) [7]: 1.125% | MBC (%) [8]: >9% | MIC (%) [8]: 4.5% | MBC (%) [9]: 0.0175% | MBC (%) [10]: >9% | IC50 ([11]; 24th hour): 133 µM | IC50 ([11]; 48th hour): 197 µM | IC50 ([11]; 72nd hour): 142 µM | EC50 ([12]; 24th hour): 51 µM | EC50 ([12]; 48th hour): 15 µM | EC50 ([12]; 72nd hour): 11 µM | migration recovery (closure) percentage (L929 cells; 0.025 mM): 88.13%
